Assay outcomes from PubChem BioAssay.
CYP2C9 inh: inhibitors of human CYP2C9; 20% of 96,000 active; P11712; AID 777; CYP2C9 Supersomes, luciferin-H conversion, luminescence; inhibition, % at 5 µM;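 active = blocking of liver enzyme CYP2C9 beyond about 50% at 5 µM, limit read from the data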
Cav32 inh: blocks human Cav3.2 T-type calcium channel; Cav3.2-expressing cells, Fluo-4 calcium fluorescence FDSS; stronger effect = lower value; 4% of 100,000 active; B-score at 10 µM; AID 449739;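 active = single-dose well whose peak fluorescence ratio is a statistical outlier from its plate by either plate-standardised score or position-corrected B-score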
CYP2C9 activ: activators of human CYP2C9; P11712; recombinant CYP2C9, luciferin-H conversion, luminescence; stronger effect = higher value; factor 1 = untreated enzyme, 0 = blocked; activation factor at 5 µM; 1.4% of 96,000 active; AID 1024;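 active = activation factor of 2 or more for CYP2C9 at a 5 µM dose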;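 note: 0 = sulfaphenazole-blocked wells and 1 = vehicle-only wells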
CYP2C19 act: cytochrome P450 2C19 (human) activation. P33261. recombinant CYP2C19, luciferin-H EGE luminescence; stronger effect = higher value; 0 = fully inhibited enzyme, 1 = untreated enzyme. activation factor at 5 µM. AID 1025. 96,000 tested, under 10 active;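 active = activation factor of at least 2 at 5 µM in the primary screen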;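 note: 0 = wells with 2.5 mM tranylcypromine and 1 = vehicle-only wells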
Target sequence (P33261 whole entry, looked up): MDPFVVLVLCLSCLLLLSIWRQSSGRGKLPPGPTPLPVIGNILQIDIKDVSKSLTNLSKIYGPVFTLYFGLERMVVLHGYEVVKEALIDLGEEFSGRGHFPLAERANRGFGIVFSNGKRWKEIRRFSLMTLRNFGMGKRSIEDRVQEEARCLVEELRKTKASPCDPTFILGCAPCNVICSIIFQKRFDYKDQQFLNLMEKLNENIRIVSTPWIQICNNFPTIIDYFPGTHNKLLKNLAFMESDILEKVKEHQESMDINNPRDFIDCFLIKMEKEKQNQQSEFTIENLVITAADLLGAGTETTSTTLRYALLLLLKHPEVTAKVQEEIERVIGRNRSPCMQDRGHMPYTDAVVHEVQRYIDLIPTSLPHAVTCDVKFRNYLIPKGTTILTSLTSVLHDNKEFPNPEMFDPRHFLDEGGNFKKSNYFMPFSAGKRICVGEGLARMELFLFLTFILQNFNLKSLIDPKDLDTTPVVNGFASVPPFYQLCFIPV
HIV Rev-RRE inh: disrupts HIV-1 Rev binding to RRE RNA; inhibition, % at 8 µM; 0.79% of 97,000 active; Rev peptide-RRE RNA binding, FRET; AID 704; P05866;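 active = inhibition above the screen-wide mean plus 3 SD, cut at about 35% in these data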;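 note: 0% = median DMSO wells and 100% = median Neomycin B control wells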
Target sequence (P05866 whole entry, looked up): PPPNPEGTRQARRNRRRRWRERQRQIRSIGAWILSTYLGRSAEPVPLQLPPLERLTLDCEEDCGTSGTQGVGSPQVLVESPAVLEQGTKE
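Test system – labelled RRE RNA duplex and labelled Rev peptide · Reagent – labelled Rev peptide · Doses – one concentration, 8 µM nominal · Incubation – 5 + 15 min at 25 °C · Signal – FRET fluorescence readout · Read-out basis – % inhibition of FRET ratio versus controls · Control set – DMSO wells as 0% and neomycin B wells as 100% inhibition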
CYP2C19 inh: human CYP2C19 inhibition; P33261; CYP2C19 Supersomes, luciferin-H EGE luminescence, 30 min; inhibition, % at 5 µM; 21% of 96,000 active;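 active = CYP2C19 inhibition above a set limit at 5 µM in the primary screen, cut at about 50% in these data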;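 note: plate controls were negative control wells for no effect and 2.5 mM tranylcypromine positive control for full effect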
Numbers without * were called inactive; [ ] = dose if it differs, or a comment. Rows were chosen to be rich in hits. Some 27% of all compounds tested hit in one or more screens of this group.

Results for O=C(NCCN1CCCCC1)/C(=N\O)c1ccccc1 ?
CYP2C9 inh: -7.0; Cav32 inh: 0.00112; CYP2C9 activ: 1.1; CYP2C19 act: 1; HIV Rev-RRE inh: -0.8; CYP2C19 inh: 0.8

Results for CCC1CCc2c(sc3ncnc(N4CCOCC4)c23)C1 (configuration not stated) ?
CYP2C9 inh: 42.7; Cav32 inh: -0.699; CYP2C9 activ: 0.6; CYP2C19 act: 0.1; HIV Rev-RRE inh: 0.3; CYP2C19 inh: 89.1*

What do the screens show for `O=C(NC1CC1)C1=C[C@@H](c2c[nH]c3ccccc23)C[C@@H](OCc2ccc(CO)cc2)O1`?
Cav32 inh: 0.046

How did COC(=O)Nc1ccc(S(=O)(=O)Nc2cccc3ccccc23)cc1 do in these assays?
Cav32 inh: -0.402; HIV Rev-RRE inh: -0.6

How did CCOC(=O)C1=C(C)N(c2nonc2NC(C)=O)C(N)=C(C#N)C1c1ccccc1F (configuration not stated) do in these assays?
CYP2C9 inh: 72.9*; Cav32 inh: -1.22; CYP2C9 activ: 0.3; CYP2C19 act: 0.3; HIV Rev-RRE inh: 3.1; CYP2C19 inh: 72.8*

Results for Cc1ccc(NC(=O)C(C)Sc2nnc(-c3cccnc3)n2-c2ccccc2)cc1 (configuration not stated) ?
CYP2C9 inh: -3.5; Cav32 inh: -4.78; CYP2C9 activ: 1; CYP2C19 act: 1; HIV Rev-RRE inh: 9.8; CYP2C19 inh: 0.6

What do the screens show for `COc1ccc(-c2nnc3sc(-c4ccccn4)nn23)cc1`?
CYP2C9 inh: 56.9*; Cav32 inh: 1.02; CYP2C9 activ: 0.4; CYP2C19 act: 0.6; CYP2C19 inh: 39.0

How did Cc1cc(C)n(S(=O)(=O)c2ccc(C(C)(C)C)cc2)n1 do in these assays?
CYP2C9 inh: 36.5; Cav32 inh: -3.19; CYP2C9 activ: 0.6; CYP2C19 act: 0.2; HIV Rev-RRE inh: 11.7; CYP2C19 inh: 76.4*

What do the screens show for `CCN(CCCn1c(=S)[nH]c2ncccc2c1=O)c1ccccc1`?
CYP2C9 inh: -36.4; Cav32 inh: -0.0732; CYP2C9 activ: 1.4; CYP2C19 act: 1; HIV Rev-RRE inh: 2.0; CYP2C19 inh: 0.4

What do the screens show for `Cc1ccc2nc(/C(C#N)=C\c3ccc(N4CCCCC4)c([N+](=O)[O-])c3)[nH]c2c1`?
CYP2C9 inh: 59.1*; Cav32 inh: -3.84; CYP2C9 activ: 0.4; CYP2C19 act: 0.4; HIV Rev-RRE inh: 10.5; CYP2C19 inh: 55.7*

How did CS(=O)(=O)Nc1ccccc1C(=O)c1ccccc1 do in these assays?
CYP2C9 inh: -19.3; Cav32 inh: 0.576; CYP2C9 activ: 1.2; CYP2C19 act: 0.4; HIV Rev-RRE inh: 4.5; CYP2C19 inh: 61.4*

How did O=S1(=O)CC(NCc2ccccc2)C(Nc2ccccc2)C1 (configuration not stated) do in these assays?
CYP2C9 inh: 36.9; Cav32 inh: -0.00332; CYP2C9 activ: 0.6; CYP2C19 act: 0.1; HIV Rev-RRE inh: 6.5; CYP2C19 inh: 85.9*

Results for Cc1cc(C(=O)O)c(CSCc2cc(C(=O)O)oc2C)o1 ?
CYP2C9 inh: -74.6; CYP2C9 activ: 1.7; CYP2C19 act: 0.8; HIV Rev-RRE inh: 8.8; CYP2C19 inh: 22.3

What do the screens show for `Cc1cc(C)c(CSc2ncc(-c3ccc([N+](=O)[O-])cc3)[nH]2)c(C)c1`?
CYP2C9 inh: 65.0*; Cav32 inh: -1.97; CYP2C9 activ: 0.3; CYP2C19 act: 0.7; HIV Rev-RRE inh: 13.5; CYP2C19 inh: 34.0

What do the screens show for `O=C(c1ccc(Cl)s1)N1CCN(c2ccccc2)CC1`?
Cav32 inh: -0.625

Results for CCOC(=O)c1nc(N2CCN(C(=O)OCC)CC2)c2c3c(sc2n1)CCCC3 ?
CYP2C9 inh: 60.5*; Cav32 inh: 0.104; CYP2C9 activ: 0.4; CYP2C19 act: 0.4; HIV Rev-RRE inh: 0.9; CYP2C19 inh: 61.5*

Results for COc1ccccc1N(CC(=O)NC1CCCCC1)S(C)(=O)=O ?
CYP2C9 inh: 14.7; Cav32 inh: 1.21; CYP2C9 activ: 0.9; CYP2C19 act: 0.7; HIV Rev-RRE inh: 0.9; CYP2C19 inh: 26.9

What do the screens show for `CC1=C(C(=O)Nc2ccc(F)cc2)C(c2cccc(C)c2)n2nc(CCCO)nc2N1` (configuration not stated)?
CYP2C9 inh: 14.0; Cav32 inh: -0.293; CYP2C9 activ: 0.9; CYP2C19 act: 1; CYP2C19 inh: -4.5

How did CC(C)Oc1ccccc1C1CC(=O)Nc2c1c(=O)n(C)c(=O)n2C (configuration not stated) do in these assays?
CYP2C9 inh: -7.6; CYP2C9 activ: 1.1; CYP2C19 act: 1.1; HIV Rev-RRE inh: 0.5; CYP2C19 inh: -10.6

Results for COCCCNC(=O)C12CCC(C)(C(=O)C1)C2(C)C (configuration not stated) ?
CYP2C9 inh: -0.9; Cav32 inh: 1.06; CYP2C9 activ: 1; CYP2C19 act: 1.2; HIV Rev-RRE inh: -1.8; CYP2C19 inh: -18.2

How did Clc1ccc(-c2nnc(SCc3nc4ccccc4[nH]3)o2)c(Cl)c1 do in these assays?
Cav32 inh: -0.722; HIV Rev-RRE inh: 13.1

What do the screens show for `CCCCOC(=O)Nc1nnc(-c2ccccc2OC)s1`?
CYP2C9 inh: -323.3; Cav32 inh: 0.268; CYP2C9 activ: 4.2*; CYP2C19 act: 0.9; HIV Rev-RRE inh: 5.4; CYP2C19 inh: 13.1

What do the screens show for `CCOC(=O)c1nn(-c2ccccc2)c(C#N)c1NC(=O)c1nn(CC)cc1Br`?
CYP2C9 inh: 71.8*; Cav32 inh: -1.05; CYP2C9 activ: 0.3; CYP2C19 act: 0.8; HIV Rev-RRE inh: 1.7; CYP2C19 inh: 25.0

How did N#Cc1cc(N)ccc1Sc1ccccc1 do in these assays?
CYP2C9 inh: -104.5; Cav32 inh: -0.512; CYP2C9 activ: 2*; CYP2C19 act: 0.5; HIV Rev-RRE inh: 8.8; CYP2C19 inh: 46.1

What do the screens show for `COc1ccc(N/N=C(/C#N)S(=O)(=O)c2nsc(C)c2C#N)cc1`?
CYP2C9 inh: 81.7*; Cav32 inh: 1.83; CYP2C9 activ: 0.2; CYP2C19 act: 0.9; HIV Rev-RRE inh: 0.3; CYP2C19 inh: 9.3

How did O=C(O)c1cccnc1Nc1cccc(C(F)(F)F)c1 do in these assays?
Cav32 inh: -2.12

What do the screens show for `CC(=O)Nc1nc(C)nc(C)c1C(C)=O`?
CYP2C9 inh: -1.2; CYP2C9 activ: 1; CYP2C19 act: 1; HIV Rev-RRE inh: 4.1; CYP2C19 inh: 0.8

How did COc1ccc(NC(=O)CC(=O)Nc2ccc(OC)cc2OC)c(OC)c1 do in these assays?
CYP2C9 inh: -41.0; Cav32 inh: -0.387; CYP2C9 activ: 1.4; CYP2C19 act: 0.7; HIV Rev-RRE inh: -1.2; CYP2C19 inh: 34.7

How did CCOC(=O)C1=C(C)OC(N)=C(C#N)C1c1ccc(O)c(OC)c1 (configuration not stated) do in these assays?
CYP2C9 inh: 33.4; Cav32 inh: 0.00344; CYP2C9 activ: 0.7; CYP2C19 act: 0.5; HIV Rev-RRE inh: 0.8; CYP2C19 inh: 48.6
